An excerpt weighted towards active compounds, which were near 6.8% of everything screened.
HSF-1 act – HSF-1 activators, primary screen, NIH3T3-HGL cells, MG132 stress, luminescence, single point; NIH3T3-HGL HSF-1 luciferase reporter, 8 h; 100% = twice DMSO control signal; activation, % at 9 µM; actives 1.7% (n = 300,000); AID 504408, 2011;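 active = mean replicate activation of at least 50% with a set share of replicates each reaching 50%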;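 note: 0% = median of the neutral control wells and 100% = twice that signal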
AI-2 QS mod – Vibrio harveyi AI-2 quorum sensing modulators, primary screen, JMH597 strain, luminescence/OD600 ratio; actives 0.4% (n = 300,000); Vibrio harveyi JMH597 AI-2 luminescence/OD600 ratio, 9 h; active compounds read low; strain lacks LuxN and CqsS sensors; 0 = neutral-control median; activity change, % at 7.5 µM; in the data active = activity change below about -75%, passing the limit was not always enough;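 note: luminescence divided by OD600 gain over 9 h not by final OD600 alone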
ALR H2O2 inh – inhibitors of human ALR sulfhydryl oxidase, primary screen, biochemical, H2O2 detection, HRP-luminol luminescence, single point; actives 3.8% (n = 290,000); inhibition, % (no concentration beside the values); AID 485317, 2010; purified ALR, DTT oxidation; FAD-linked sulfhydryl oxidase ALR (Homo sapiens), P55789;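 active = mean replicate inhibition above about 79%, with every replicate also reaching it, limit read from the data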
Target sequence (P55789 whole entry, looked up): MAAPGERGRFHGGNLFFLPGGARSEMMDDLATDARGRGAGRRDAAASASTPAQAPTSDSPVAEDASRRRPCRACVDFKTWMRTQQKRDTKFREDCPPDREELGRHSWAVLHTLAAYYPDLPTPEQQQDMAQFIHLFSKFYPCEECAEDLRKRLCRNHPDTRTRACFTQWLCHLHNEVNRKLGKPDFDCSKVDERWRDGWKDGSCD
core dimer inh – inhibitors of HCV core protein dimerization, primary screen, biochemical, TR-FRET, high-throughput; inhibition, % at 5 µM; actives 0.33% (n = 300,000); TR-FRET GST/Flag-core106 dimerization, 1536-well;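 active = inhibition above the mean of all tested compounds plus 3 SD, set per screening campaign, cut at about 45% in these data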
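System: GST/Flag-tagged HCV core106 proteins. Incubation: compound-protein-antibody incubation 4 h at 22.5 °C. Technique: HTRF with 340 nm excitation, 617/671 nm emission. Medium: KF-containing HEPES buffer, pH 7.45, DTT, CHAPS, BSA. Read-out: inhibition (%) from 671 over 617 nm ratio. Also added: Eu(K)-anti-GST 90 ng/mL plus XL665-anti-Flag 1 µg/mL.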
HSF1 inhib – HSF1 inhibitors in luciferase reporter cells, primary screen, cell-based, NIH3T3, luminescence; NIH3T3-HGL HSE-luciferase, MG132-induced, luminescence 8 h; active compounds read low; activity change, negative = inhibition, % at 7.5 µM (by protocol); actives 0.77% (n = 300,000);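 active = more than half of replicate wells show activity change below -50%, luminescence cut by over half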;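 note: luciferase reports HSF-1 transcriptional activity via heat shock element; 0% = median of DMSO wells and -100% = zero luminescence signal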
PHOSPHO1 inh – PubChem AID 1565; recombinant PHOSPHO1, absorbance phosphatase assay; inhibition, % at 13.3 µM; actives 1.1% (n = 290,000); in the data active = inhibition above about 60%
Target sequence (Q8TCT1 whole entry, looked up): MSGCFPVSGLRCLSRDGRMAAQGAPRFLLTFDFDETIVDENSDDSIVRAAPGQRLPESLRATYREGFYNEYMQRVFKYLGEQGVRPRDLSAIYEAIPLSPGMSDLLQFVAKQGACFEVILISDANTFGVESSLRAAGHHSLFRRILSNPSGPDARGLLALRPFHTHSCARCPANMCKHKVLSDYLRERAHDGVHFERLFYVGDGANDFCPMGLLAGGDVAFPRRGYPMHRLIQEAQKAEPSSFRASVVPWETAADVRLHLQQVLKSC
* = called active by the depositor; nt = not tested or not shown.

SMILES | HSF-1 act | AI-2 QS mod | ALR H2O2 inh | core dimer inh | HSF1 inhib | PHOSPHO1 inh
Cc1nc(SCC(=O)NCC2CCCO2)[nH]c(=O)c1C (configuration not stated) | -66.6 | 21.4 | 0.6 | 0.0 | -55.9* | nt
CCCOc1ccc(C(=O)NNC(=O)CCNC(=O)c2ccco2)cc1OC | -0.7 | -4.7 | nt | 0.0 | -1.9 | nt
CCCCn1c(N)c(N(CC(C)C)C(=O)COC(=O)Cc2cccc(OC)c2)c(=O)[nH]c1=O | -11.0 | 13.8 | -1.3 | 5.9 | -4.7 | nt
COC(=O)c1sc(-c2ccc(Cl)cc2)cc1NC(=O)CSCC(=O)O | -5.0 | 7.8 | 57.7 | 11.0 | 1.8 | 17.7
Cc1cccc(Nc2ccccc2C(=O)OCC(=O)N(C)C2CCS(=O)(=O)C2)c1C (configuration not stated) | -2.7 | 14.7 | 34.1 | 3.4 | -13.2 | -6.4
Cc1ccc(CN(C)C(=O)COC(=O)CSc2ccc([N+](=O)[O-])cc2)cc1 | 13.3 | -33.1 | -14.3 | -1.0 | 3.4 | nt
CCOC(=O)CNC(=O)Cc1ccc(OC)cc1 | -2.4 | 1.5 | -10.1 | -2.6 | -3.6 | 35.8
COc1ccc(Cl)cc1Nc1nc(-c2sc(NC(=O)CC(C)C)nc2C)cs1 | -52.7 | 31.2 | -14.7 | -4.3 | -39.0 | 93.8*
COc1ccc(/C=C/C(=O)Nc2ccc(N3CCOCC3)cc2)cc1 | -3.2 | 0.3 | nt | -7.2 | 1.2 | -9.8
CCC1C/C(=C\c2cc(OC)c(OC)cc2OC)C(=O)/C(=C/c2cc(OC)c(OC)cc2OC)C1 (configuration not stated) | -27.3 | 14.1 | -16.1 | 17.4 | -27.7 | 25.7
CCCn1c(=O)[nH]c(=O)c2c1nc(-c1ccccc1OC(F)F)n2CCOC | 53.1* | 6.2 | -2.3 | 0.6 | 22.9 | 2.8
COc1cccc(/C=N/NC(=O)CNC(=O)c2ccco2)c1O | -17.3 | 12.7 | 63.4 | 2.2 | -3.4 | 27.7
O=C(CSc1nnc(Cc2cccs2)n1CCc1ccccc1)N1CCCc2ccccc21 | 9.9 | 36.6 | 1.1 | 7.3 | -0.6 | 66.4*
CCOC(=O)C1=NN(c2ccccc2)C2(S1)SC(C(C)=O)=C(C)N2c1ccccc1 (configuration not stated) | 18.3 | 27.8 | -6.0 | 11.5 | -3.3 | 19.1
C/C(=N\Nc1nc(C)cc(C)n1)c1ccc(C)o1 | -0.1 | 23.8 | 91.0* | -1.6 | -4.1 | 41.5
O=C1OC(c2ccccc2)=C/C1=C/N1CCOCC1 | -6.3 | 10.9 | -7.2 | -6.4 | -3.8 | -35.3
O=C(Cc1ccccc1[N+](=O)[O-])NCc1ccc(Cl)cc1Cl | 80.7* | 7.0 | -5.1 | -2.5 | 39.4 | -12.3
O=C(CCl)Nc1ccccc1C(=O)NCc1ccccc1 | -5.7 | 10.0 | -0.1 | 0.4 | -2.3 | 20.5
Cc1cc(SCc2ccc(Cl)c(Cl)c2)nc(=O)[nH]1 | 20.8 | 28.1 | 0.4 | 2.5 | 3.3 | 36.0
CC1(c2ccccc2)NC(=O)N(CC(=O)Nc2ccc(C(N)=O)cc2)C1=O (configuration not stated) | -12.6 | 2.8 | 0.7 | 11.7 | -7.1 | 26.9
CC1CCCC(NC(=O)CSc2ncccn2)C1C (configuration not stated) | nt | nt | 0.5 | nt | nt | nt
Cc1ccc2nc(SCc3nnc(-c4ccccc4Br)o3)[nH]c2c1 | 14.0 | 139.1 | 67.1 | 1.9 | 7.6 | 20.6
CCOc1ccc(NS(=O)(=O)c2ccc(NC(=S)NC(C)=O)cc2)cc1 | 0.7 | 8.9 | -12.9 | 6.9 | -3.8 | 44.5
CN=c1scc(-c2ccccc2F)n1/N=C(\C)c1cccnc1 | 77.9* | 22.6 | 93.9* | -1.5 | 26.2 | -10.6
OCCCCCN=c1cc(-c2ccccc2)oc2ccc(Cl)cc12 | 97.7* | 14.7 | 0.3 | -2.2 | 69.3 | 42.0
SMILES | HSF-1 act | AI-2 QS mod | ALR H2O2 inh | core dimer inh | HSF1 inhib | PHOSPHO1 inh
CNCc1c(OCc2ccccc2F)ccc2ccccc12 | -76.2 | 13.6 | -10.1 | -0.8 | -71.2* | 15.4
CCCCCCN1CC(=O)N2[C@@H](Cc3c([nH]c4ccccc34)C2(C)C)C1=O | -58.4 | 14.0 | -0.8 | 12.8 | -51.4* | 32.7
O=C(CSCc1ccc([N+](=O)[O-])cc1)Nc1ccccc1C(=O)O | 14.9 | -1.8 | 33.4 | 0.3 | 12.7 | 41.8
CCCCC(=O)Nc1nc(C)c(-c2csc(Nc3ccccc3OC)n2)s1 | -2.9 | 10.4 | -3.2 | -2.8 | 2.8 | 93.8*
COc1ccc(N2CCN(C(=O)CCNS(=O)(=O)c3cc(Br)cnc3N)CC2)cc1 | 30.0 | 12.2 | 70.6 | -5.0 | 5.8 | 10.6
CCC(NC(C)C)C(O)c1ccc(O)c(O)c1 (configuration not stated) | -14.2 | -0.4 | 92.2* | 7.3 | -10.4 | 8.4
Cc1cc(OCc2cc(C(=O)NC(C)c3c(C)nn(C)c3C)no2)cc(C)c1Cl (configuration not stated) | 53.9* | 9.2 | -0.3 | 1.5 | 35.9 | 21.8
COc1ccc2cc(C(=O)/C=C/c3cc(OC)c(OC)c(OC)c3)ccc2c1 | 95.0* | 15.2 | nt | 0.0 | 54.6 | 11.0
CCOC(=O)C1(Cc2ccccc2)CCCN(C(=O)c2cnn(CC)c2)C1 (configuration not stated) | 26.5 | 8.1 | -0.5 | 0.9 | 24.9 | 18.5
COc1ccc(-c2csc(NNC3=NCCCCC3)n2)cc1 | 4.4 | 7.4 | 7.8 | -13.1 | 13.3 | 32.2
Cc1nc2sccn2c(=O)c1S(=O)(=O)N1CCN(c2cccc(Cl)c2)CC1 | 18.0 | 15.8 | -13.3 | 20.3 | 1.4 | 33.4
COc1cccc(-c2nc(CS(=O)CC(=O)NCCc3ccc(C)cc3)c(C)o2)c1 (configuration not stated) | 0.4 | nt | 13.7 | -0.3 | 4.5 | 22.5
O=C1c2ccc(-c3ccc(Cl)c(C(F)(F)F)c3)cc2S(=O)(=O)c2cccc(C(=O)N3CCN(c4ccc(Cl)cn4)CC3)c21 | nt | nt | 0.3 | nt | nt | nt
CC1CCCCN1CC(=O)Nc1ccc(N2CCCCCC2)cc1 (configuration not stated) | 4.6 | -3.4 | 99.0* | -3.8 | -4.5 | 10.2
COc1ccccc1NS(=O)(=O)c1cc(C(=O)NCC(C)(C)N2CCOCC2)ccc1C | -0.8 | 22.3 | -1.7 | -2.1 | 0.9 | nt
Cn1c(COc2ccccc2)nnc1SCC(=O)Nc1ccc2c(c1)OCO2 | -11.0 | 19.6 | -5.1 | -0.1 | 3.3 | 61.0*
COc1cc(N)ccc1NC(=O)c1cccs1 | 22.7 | 22.9 | 98.8* | 0.5 | 5.6 | -13.5
COc1cc(OC)c2ccc(=O)oc2c1C(CCN1CCCC1)c1ccc(N(C)C)cc1 (configuration not stated) | -14.1 | -6.0 | 98.3* | -8.7 | 5.8 | 31.1
CC(C)CN(C(=O)CN1CCN(c2ccc(O)cc2)CC1)c1c(N)n(CC(C)C)c(=O)[nH]c1=O | -1.1 | 30.1 | 99.5* | 5.0 | -7.3 | 4.7

Screening data deposited in PubChem BioAssay by several laboratories.
